This is a sample that favours compounds with a hit; in the whole collection about 5.1% have one here.
BAP1 inh: inhibitors of BAP1 deubiquitinase, primary screen, biochemical, Ub-AMC fluorescence, kinetic; calls only at 20 µM; recombinant BAP1, Ub-AMC hydrolysis fluorescence kinetic; hits give low values; AID 436, 2006; 72,000 tested, 0.48% active; Ubiquitin carboxyl-terminal hydrolase BAP1 (Homo sapiens), Q92560;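 active = activity remaining at or below 50% of control, provided the compound also passes the data quality filters; inactive = the rest, including low values that fail the filters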;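 also: 100% = DMSO wells rate and 0% = substrate alone blank rate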
ERa coact inh: ERα–SRC-1 coactivator interaction inhibitors, primary screen, biochemical, TR-FRET, ERα LBD, estradiol-bound. TR-FRET ER-alpha LBD / SRC-1 peptide. inhibition, % at 25.6 µM. 86,000 tested, 1.7% active. AID 629, 2007; in the data active = inhibition above about 50%;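 also: 0% = receptor plus peptide control and 100% = peptide only without receptor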
RORa activator: activators of orphan receptor RORA, primary screen, cell-based, luminescence | AID 560, 2006 | CHO-K1 Gal4-RORA LBD luciferase reporter; percent increase over mock-subtracted basal signal | 65,000 tested, 1.5% active | activation, % at 10 µM | Nuclear receptor ROR-alpha (Homo sapiens), P35398;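 active = activation above the mean of all tested compounds plus 3 SD, cut at about 49% in these data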;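 also: 0% = DMSO-treated RORA cells and 100% = added signal equal to DMSO minus mock-transfected cells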
ERa SRC1 pot: enhancers of ERα–SRC-1 coactivator binding, primary screen, biochemical, TR-FRET, ERα LBD, low estradiol; AID 639, 2007; coactivator binding (% of control), % at 25.6 µM; 86,000 tested, 1.3% active; TR-FRET ERalpha-LBD/SRC-Cy5 coactivator binding, 2 h; 100 = basal binding, no effect; Estrogen receptor (Homo sapiens), P03372; in the data active = activity above about 200%;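 also: binding measured in presence of low estradiol as agonist stimulus; 0% = peptide alone without receptor and 100% = receptor with peptide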
SF-1 act: activators of human SF-1, primary screen, cell-based, CHO-K1, Gal4-SF-1 LBD, luciferase luminescence | AID 522, 2006 | 65,000 tested, 1.9% active | activation, % at 10 µM | Steroidogenic factor 1 (Homo sapiens), Q13285 | CHO-K1 Gal4-SF-1 LBD luciferase reporter; % increase over DMSO SF-1-specific signal;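 active = activation above the mean activation of all tested compounds plus 3 SD, cut at about 50% in these data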
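Test system: CHO-K1 cells with Gal4–hSF-1 LBD chimera plus Gal4-driven luciferase; Input: 4,000 cells/well; Compound: 10 µM only; Times: 20 h compound treatment, 37 °C; Measured by: steady-glow luciferase luminescence, read after 15 min reagent incubation; Measure: percent activation versus DMSO; Control set: DMSO and mock-transfected background; Replicates: one test per compound.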
ERb coact inh: inhibitors of ERβ-SRC1 coactivator interaction, primary screen, biochemical, TR-FRET, ERβ LBD, SRC-1 peptide; Estrogen receptor beta (Homo sapiens), Q92731; TR-FRET ER-beta LBD / SRC1-Cy5 peptide binding; receptor agonist-loaded with 1 µM estradiol; inhibition, % at 25.6 µM; 86,000 tested, 1.3% active;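 active = compounds whose percent inhibition of the receptor-coactivator binding signal exceeds about 50% in the single-dose screen, limit read from the data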;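 also: 0% = receptor plus peptide wells without compound and 100% = peptide-only wells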
Target sequence (Q92731 whole entry, looked up, the tested form may be a part): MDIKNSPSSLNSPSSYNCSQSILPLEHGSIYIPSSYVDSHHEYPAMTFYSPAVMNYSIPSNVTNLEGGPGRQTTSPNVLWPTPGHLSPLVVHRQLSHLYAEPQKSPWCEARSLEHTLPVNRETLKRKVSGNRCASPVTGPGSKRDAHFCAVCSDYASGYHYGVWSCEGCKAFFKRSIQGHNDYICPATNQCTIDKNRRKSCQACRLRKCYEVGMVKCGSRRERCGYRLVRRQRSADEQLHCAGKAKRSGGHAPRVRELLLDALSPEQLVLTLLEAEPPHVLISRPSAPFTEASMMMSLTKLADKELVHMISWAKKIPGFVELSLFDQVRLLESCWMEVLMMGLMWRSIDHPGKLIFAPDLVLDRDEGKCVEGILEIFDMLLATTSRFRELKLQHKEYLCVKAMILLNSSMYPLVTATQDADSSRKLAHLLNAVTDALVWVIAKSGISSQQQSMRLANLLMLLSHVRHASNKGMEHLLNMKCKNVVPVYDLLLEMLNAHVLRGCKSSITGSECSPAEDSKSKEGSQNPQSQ
The depositor's hits bear a star; i = inactive; · = not tested or not shown; + = active, no number; [ ] = remark or other dose.

SMILES	BAP1 inh	ERa coact inh	RORa activator	ERa SRC1 pot	SF-1 act	ERb coact inh
Cc1ccc(C)c(NC(=O)C(C)(C)C)c1	i	·	·	·	·	·
CC1=C(C(=O)OCc2ccccc2)C(c2cccs2)C2=C(CCCC2=O)N1 (configuration not stated)	i	·	·	·	·	·
CCOC(=O)c1c(NC(=O)CSc2nnc(Cc3ccccc3)o2)sc(C(C)=O)c1C	·	7	·	93	·	1
CCCCCn1c(=O)[nH]c2cc(C(=O)NCc3ccc4c(c3)OCO4)ccc2c1=O	·	61*[fluorescence artefact?]	-5	141	-23	49
O=C(Nc1ccc(Oc2ccccc2)cc1)C1CCCO1 (configuration not stated)	i	26	27	76	58*	30
CCSc1nnc(NC(=O)c2ccco2)s1	i	-10	53*	98	22	0
Cc1ccc(C)c(OCC(=O)Nc2nonc2NC(=O)COc2cc(C)ccc2C)c1	·	63*[fluorescence artefact?]	19	64	21	22
CCOC(=O)c1sc(NC(=O)CSc2nc(C)cc(C)n2)c(C#N)c1C	·	2	·	90	·	3
O=C(Nc1ccc2c(c1)nc1n2CCSC1)c1ccco1	i	80*	-26	123	-26	61*[fluorescence artefact?]
O=c1[nH]c2ccccc2c(=O)n1Cc1ccco1	i	-2	3	98	-23	63*
Cc1cc(C(F)(F)F)nn1CC(=O)Nc1ccc([N+](=O)[O-])cc1Cl	i	·	·	·	·	·
CCn1c(C(=O)OC)cc2c1ccn2-c1ccc(F)cc1	i	-9	60*	86	53*	6
O=C(NCCCN1CCCCCC1)c1ccc(CS(=O)(=O)Cc2ccccc2F)o1	i	30	25	636*[fluorescence artefact?]	8	40
COc1ccc(-c2c(C#N)c(SCC(=O)Nc3ccccc3)nc3c2CCCC3)cc1	·	14	·	147	·	28
COC(=O)c1ccc(CSc2ncn[nH]2)o1	i	-8	3	107	-9	86*[fluorescence artefact?]
Cc1ccc(C(=O)Nc2ccc(S(=O)(=O)O)c3cc(S(=O)(=O)O)cc(S(=O)(=O)O)c23)cc1NC(=O)c1cccc(NC(=O)Nc2cccc(C(=O)Nc3cc(C(=O)Nc4ccc(S(=O)(=O)O)c5cc(S(=O)(=O)O)cc(S(=O)(=O)O)c45)ccc3C)c2)c1	+	·	·	·	·	·
COc1cc(OC)cc(-c2nc(-c3cc4cc(C)ccc4nc3OC)no2)c1	i	11	2	175	1	37
COCCn1c(C)cc(C(=O)COC(=O)c2ccc(N3CCCC3=O)cc2)c1C	i	0	-11	88	7	0
COC(=O)/C(=C\Nc1ccc(Cl)c2ccccc12)c1ncc(C(F)(F)F)cc1Cl	·	55*	·	107	·	14
CCOC(=O)c1cnn(-c2sc(C(=O)OCC)c(C)c2C(=O)OCC)c1N	·	63*[fluorescence artefact?]	17	29	8	64*[fluorescence artefact?]
CCOc1cc2c(c([N+](=O)[O-])c1)NC(c1ccc([N+](=O)[O-])cc1)C1CC=CC21 (configuration not stated)	i	·	·	·	·	·
COCCCN1C(=O)C(=O)/C(=C(/O)c2ccc3c(c2)OCCO3)C1c1ccc(C(=O)OC)cc1 (configuration not stated)	i	77*[fluorescence artefact?]	-2	68	-22	80*[fluorescence artefact?]
Cc1nnc2c3cnn(-c4ccc(Cl)cc4)c3ncn12	·	-1	65*	159	25	1
CCOc1cc(C2C(C(=O)OC)=C(C)NC3=C2C(=O)CC(c2ccc(OC)cc2)C3)cc(Cl)c1O (configuration not stated)	i	·	·	·	·	·
CC(=O)Nc1ccc(S(=O)(=O)NC2CCC(C(=O)O)CC2)cc1 (configuration not stated)	i	·	·	·	·	·
SMILES	BAP1 inh	ERa coact inh	RORa activator	ERa SRC1 pot	SF-1 act	ERb coact inh
CCn1c(SCC(=O)N2CCCc3ccccc32)nnc1-c1cccs1	i	-8	-9	93	-21	-11
Cc1oc2cc(OCc3ccc(Cl)cc3)ccc2c(=O)c1Oc1ccccc1	i	·	·	·	·	·
CC1(C)CCCC2=C1CC1C(=O)N(O)C(=O)C1C2 (configuration not stated)	i	0	-6	119	-2	89*
COc1ccc(C(=O)NCC(=O)n2nc(C)cc2C)cc1	i	·	·	·	·	·
CC(C)NC(=O)CN1C(=O)NC(CCc2ccccc2)C1=O (configuration not stated)	·	61*[fluorescence artefact?]	·	107	·	-4
COc1ccc([N+](=O)[O-])cc1NC(=O)c1ccccc1Cl	i	·	·	·	·	·
O=C(NCc1ccco1)c1cc(-c2ccccc2)on1	i	-45	38	100	32	11
O=C(Nc1ccc2c(c1)OCO2)c1ccc(COc2ccc3c(c2)CCC3)o1	·	-8	-13	101	61*	-1
Cc1ccc(N2CC(C(=O)Nc3ccccn3)CC2=O)cc1 (configuration not stated)	i	5	-4	93	5	63*[fluorescence artefact?]
CCOc1ccccc1-c1nc(-c2ccc(NC(=O)Cc3ccc(OC)cc3)cc2)no1	·	43	12	287*[fluorescence artefact?]	-7	50*[fluorescence artefact?]
CCC(=O)NC(c1ccccc1)c1ccc2cccnc2c1O (configuration not stated)	i	·	·	·	·	·
CC(NC(=O)c1noc2c1CCCC2)c1ccccc1 (configuration not stated)	i	-2	-6	122	-9	-11
CCOc1ccc(C(=O)Nc2ccc(N3CCCC3)cc2)cc1	i	·	15	·	20	·
N#CC(c1nc2ccccc2nc1N1CCCCC1)S(=O)(=O)c1ccc(Cl)cc1 (configuration not stated)	+	18	-2	231*[fluorescence artefact?]	-6	43
O=c1[nH]c2ccc(Cl)cc2c(-c2ccccc2)c1CN1CCOCC1	i	0	4	87	-13	0
Cc1nn(Cc2ccccc2)c(C)c1NC(=O)CSc1nnc(-c2cc(Cl)ccc2O)n1C	i	53*	12	58	2	47
CCc1ccc(CNc2ccc3c(c2)ncn3C)cc1	i	6	61*	86	70*	9
O=C(Oc1ccc2ccccc2c1)c1ccco1	i	-33	6	97	1	1
O=C(Nc1ccc2c(c1)OCCO2)c1cncc(Br)c1	i	-1	29	114	31	-7
CN(C)c1ccc(NC(=O)CN2C(=O)CC(c3ccccc3)=Nc3ccccc32)cc1	i	93*[fluorescence artefact?]	-47	38	-37	66*[fluorescence artefact?]
c1ccc2c(c1)CCCN2c1nc2ccccc2n2cnnc12	i	2	37	102	54*	-2
Cn1c(Cn2c(=O)sc3ccccc32)nnc1SCC(=O)Nc1cccc(Cl)c1	i	3	-2	97	-10	10
O=c1c(-c2cc3ccccc3o2)coc2cc(O)ccc12	i	·	·	·	·	·
CCOC(=O)CSc1nc2ccccc2c(=O)n1NC(=O)c1ccccc1	i	-27	2	98	56*	-28
